ChEMBL document CHEMBL1142564, “Lanostane triterpenoids and triterpene glycosides from the fruit body of Fomitopsis pinicola and their inhibitory activity against COX-1 and COX-2” (J Nat Prod, 2005)

Assays:
[1] = molecular target: Prostaglandin G/H synthase 2 (Ovis aries, UniProt P79208); test: Inhibition of sheep placental COX2 by liquid scintillation counter
Procedure, shortened: (§1)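 Enzymes used were ram seminal vesicle COX-1 and sheep placenta COX-2 (70% pure), 2 units each, in 0.1 M Tris-HCl pH 7.5 with 1 mM hematin and 2 mM phenol. Sample was preincubated 2 min at 37 °C, then 51.4 µM [1-14C]arachidonic acid was added for 2 min at 37 °C. Extraction used hexane-EtOAc (2:1); PGE2 was measured by radioimmunoassay with scintillation counting. IC50 came from duplicate four-point titration.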

[2] = molecular target: T1, Prostaglandin G/H synthase 1 (Ovis aries) (UniProt P05979); test: Inhibition of COX1 from ram seminal vesicles at 10 ug/ml by liquid scintillation counter
T1 sequence (whole entry): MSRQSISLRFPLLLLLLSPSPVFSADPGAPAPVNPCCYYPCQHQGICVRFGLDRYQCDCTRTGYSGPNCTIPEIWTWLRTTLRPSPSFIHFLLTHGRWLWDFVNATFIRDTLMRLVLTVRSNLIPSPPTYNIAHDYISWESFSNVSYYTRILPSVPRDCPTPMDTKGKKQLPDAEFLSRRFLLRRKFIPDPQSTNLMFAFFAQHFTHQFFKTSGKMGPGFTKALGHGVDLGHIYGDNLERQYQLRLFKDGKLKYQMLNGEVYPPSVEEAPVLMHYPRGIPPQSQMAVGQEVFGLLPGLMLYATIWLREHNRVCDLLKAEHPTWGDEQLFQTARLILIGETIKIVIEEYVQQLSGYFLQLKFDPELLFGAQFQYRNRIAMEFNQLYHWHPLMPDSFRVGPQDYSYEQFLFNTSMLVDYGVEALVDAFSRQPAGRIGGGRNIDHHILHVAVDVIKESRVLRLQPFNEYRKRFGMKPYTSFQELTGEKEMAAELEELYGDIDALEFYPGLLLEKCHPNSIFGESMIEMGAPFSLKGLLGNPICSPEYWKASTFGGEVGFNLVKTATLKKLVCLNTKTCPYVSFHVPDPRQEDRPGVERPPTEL

[3] = Inhibition of sheep placental COX2 by liquid scintillation counter
[4] = tested on: Prostaglandin G/H synthase 2 (Ovis aries); test: Inhibition of sheep placental COX2 at 10 ug/ml by liquid scintillation counter
[5] = molecular target: T2, Prostaglandin G/H synthase 1 (Ovis aries, UniProt P05979); test: Inhibition of COX1 from ram seminal vesicles by liquid scintillation counter; procedure, shortened: as §1
T2 sequence (P05979 whole entry): T1 sequence (whole entry)

Prostaglandin G/H synthase 2, sequence (P79208 whole entry, looked up): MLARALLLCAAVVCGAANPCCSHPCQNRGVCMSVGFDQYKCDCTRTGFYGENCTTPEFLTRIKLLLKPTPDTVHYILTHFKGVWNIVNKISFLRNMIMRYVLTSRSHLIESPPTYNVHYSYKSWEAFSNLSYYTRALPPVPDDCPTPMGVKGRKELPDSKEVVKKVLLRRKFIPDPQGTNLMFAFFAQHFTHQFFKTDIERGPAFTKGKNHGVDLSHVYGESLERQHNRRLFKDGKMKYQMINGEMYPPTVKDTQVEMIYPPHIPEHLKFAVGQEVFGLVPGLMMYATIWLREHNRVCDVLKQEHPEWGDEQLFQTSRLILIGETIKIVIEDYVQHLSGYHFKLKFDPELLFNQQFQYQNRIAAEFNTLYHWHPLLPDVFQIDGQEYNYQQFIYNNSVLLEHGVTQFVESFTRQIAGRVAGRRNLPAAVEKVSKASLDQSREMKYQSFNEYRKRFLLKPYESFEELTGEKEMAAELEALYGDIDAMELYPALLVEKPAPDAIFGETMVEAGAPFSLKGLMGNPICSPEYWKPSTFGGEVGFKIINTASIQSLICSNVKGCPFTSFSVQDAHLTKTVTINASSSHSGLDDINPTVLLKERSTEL

IC50 [1] [µM] | inhibition [2] [%] | INH [3] [×10⁻⁵ M] | inhibition [4] [%] | IC50 [5] [mM] | SMILES
0.15 | 57.2 |  |  |  | CC(=O)O[C@@H]1CC[C@]2(C)C3=C(CC[C@H]2C1(C)C)[C@]1(C)CC[C@H]([C@@H](C/C=C/C(C)(C)O)C(=O)O[C@@H]2OC[C@@H](O)[C@H](O)[C@H]2O)[C@@]1(C)CC3 [FOMITOSIDE E]
 | 21.7 | 1.85 |  |  | C=C(CC[C@@H](C(=O)O[C@@H]1OC[C@@H](O)[C@H](O)[C@H]1O)[C@H]1CC[C@@]2(C)C3=C(CC[C@]12C)[C@@]1(C)CC[C@@H](OC(C)=O)C(C)(C)[C@@H]1CC3)C(C)C
1.15 | 18.1 |  |  |  | CC(C)(O)[C@@H](O)CC[C@@H](C(=O)O)[C@H]1CC[C@@]2(C)C3=C(CC[C@]12C)[C@@]1(C)CCC(=O)C(C)(C)[C@@H]1CC3 [FOMITOPINIC ACID A]
 |  |  | 70.1 | 0.0739 | COC(=O)CC(C)(O)CC(=O)O[C@@H]1CC[C@]2(C)C3=C(CC[C@H]2C1(C)C)[C@]1(C)CC[C@H]([C@@H](CCC=C(C)C)C(=O)O[C@@H]2OC[C@@H](O)[C@H](O)[C@H]2O)[C@@]1(C)CC3 (some centres undefined) [FOMITOSIDE H]
1.13 | 27.5 |  |  |  | CC(=O)O[C@@H]1CC[C@]2(C)C3=C(CC[C@H]2C1(C)C)[C@]1(C)CC[C@H]([C@@H](CCC=C(C)C)C(=O)O[C@@H]2OC[C@@H](O)[C@H](O)[C@H]2O)[C@@]1(C)CC3 [FOMITOSIDE F]
5110 |  |  |  | 1.91 | CC(C)=CCC[C@@H](C(=O)O[C@@H]1OC[C@@H](O)[C@H](O)[C@H]1O)[C@H]1CC[C@@]2(C)C3=C(CC[C@]12C)[C@@]1(C)CCC(=O)C(C)(C)[C@@H]1CC3 [FOMITOSIDE C]
2390 |  |  |  | 3.33 | C=C(CC[C@@H](C(=O)O[C@@H]1OC[C@@H](O)[C@H](O)[C@H]1O)[C@H]1CC[C@@]2(C)C3=C(CC[C@]12C)[C@@]1(C)CCC(=O)C(C)(C)[C@@H]1CC3)C(C)C [FOMITOSIDE D]
